# High-throughput results: PubChem BioAssay, several laboratories
# NPY-Y1 PAM-ag = human NPY-Y1 potentiation or agonism, primary screen; P25929; NPY-Y1 expressing cells, potentiator/agonist activation; activation, % at 3.6 µM; actives 0.37% (n = 220,000); AID 1304; in the data active = activation above about 33%, passing the limit was not always enough;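 note: cells stimulated with NPY at EC10 then isoproterenol at EC100; 0% = low agonist plus stimulus and 100% = saturating agonist plus stimulus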
# Target sequence (P25929 whole entry, looked up): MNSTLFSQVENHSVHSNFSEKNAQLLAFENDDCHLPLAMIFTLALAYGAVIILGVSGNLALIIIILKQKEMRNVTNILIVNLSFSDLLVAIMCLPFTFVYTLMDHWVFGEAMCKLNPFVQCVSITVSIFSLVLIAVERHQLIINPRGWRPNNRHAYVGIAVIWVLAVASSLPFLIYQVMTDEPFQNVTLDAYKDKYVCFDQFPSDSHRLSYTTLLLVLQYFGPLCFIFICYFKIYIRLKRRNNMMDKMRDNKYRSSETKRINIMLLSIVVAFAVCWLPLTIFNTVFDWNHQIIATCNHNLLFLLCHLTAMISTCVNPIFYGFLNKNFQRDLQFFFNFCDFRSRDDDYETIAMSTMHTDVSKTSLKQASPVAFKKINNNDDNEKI
# INS promoter inh = TRM-6 insulin promoter activity inhibition; actives 0.9% (n = 130,000); TRM-6 cells, insulin promoter-eGFP reporter, imaging; reporter expression induced with tamoxifen; inhibition, % at 2 µM;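 active = inhibition above the mean plus 3 SD, with well images judged a real hit on visual review, cut at about 60% in these data, passing the limit was not always enough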
# NPY Y2 blocker = antagonists of human neuropeptide Y receptor Y2; P49146; NPY-Y2 expressing cells, antagonist mode; inhibition, % at 2.7 µM; actives 0.99% (n = 140,000); AID 793; in the data active = inhibition above about 17%;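 note: 0% = vehicle with agonist challenge and 100% = reference antagonist with challenge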
# RAM inhibit = inhibitors of the yeast RAM network; S. cerevisiae dse1pr::URA3 reporter, 5-FOA growth OD615, 2 d; analog-sensitive cbk1-as2 kinase mutant strain; inhibition, % at 50 µM; actives 1.8% (n = 190,000);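 active = inhibition above a set limit, 3 SD over mean compound inhibition, cut at about 8.4% in these data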;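 note: 0% = DMSO-only wells with no growth and 100% = 10 µM 1-NA-PP1 full growth; inhibition rescues growth on 5-FOA so higher OD means more RAM inhibition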
# NPY-Y2 PAM-ag = potentiators or agonists of human neuropeptide Y receptor Y2; actives 0.45% (n = 220,000); P49146; activation, % at 3.6 µM; cells expressing NPY-Y2, potentiator/agonist read-out; in the data active = activation above about 27%;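 note: cells stimulated with NPY near EC25 plus isoproterenol at EC100; 0% = vehicle plus submaximal agonist and 100% = vehicle plus saturating agonist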
# NPY-Y1 antag = blocks the human neuropeptide Y Y1 receptor; P25929; HEK293-CNG Y1 cells, membrane potential fluorescence; NPY at EC95, then isoproterenol; inhibition, % at 3.6 µM; actives 1% (n = 200,000);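 active = inhibition above the campaign mean inhibition of all tested compounds plus 3 SD, cut at about 20% in these data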;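 note: 0% = DMSO wells given NPY plus isoproterenol and 100% = isoproterenol alone without NPY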
#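 material = HEK293 cells with Y1 receptor plus CNG channel | also added = NPY 25 nM then isoproterenol 1 µM plus Ro 20-1724 25 µM | schedule = dye 3 h, compound 60 min room temperature, stimulation 45 min | measured by = membrane potential fluorescence | benchmarks = high control isoproterenol alone, low control NPY with isoproterenol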
# An asterisk follows results filed as active; nt = no result given. Sampled rows, rich in hits. Any-hit rate of the full collection: about 3.8%.
SMILES,NPY-Y1 PAM-ag,INS promoter inh,NPY Y2 blocker,RAM inhibit,NPY-Y2 PAM-ag,NPY-Y1 antag
CCOc1ccc2nc(NC(=O)CN3CCC(n4nnc5cc(C(F)(F)F)ccc54)CC3)sc2c1,-15,77*,2,6,-14,-2
Cc1nc2sc3c(c2c(=O)n1/N=C/c1cccnc1)CCCC3,-2,33,nt,3,-9,-6
N#Cc1c(-c2ccccc2)c(-c2ccccc2)nn(CC(=O)NNC(=O)Nc2ccc(Cl)cc2)c1=O,51*,nt,nt,nt,39*,nt
O=C(CCn1c(=O)c2sccc2n(CC(=O)OCc2ccccc2)c1=O)NCc1ccco1,-8,nt,6,3,-4,11
Nc1ccc(S(=O)(=O)Nc2nc(-c3ccccc3)cc(-c3ccccc3)n2)cc1,21,nt,nt,nt,17,nt
O=C1c2ccccc2-c2onc3ccc(NCc4ccco4)c1c23,53*,-335,6,8,53*,-6
C=CCc1ccccc1OCC(O)CNC (centres undefined),110*,6,0,1,101*,-21
COc1ccc(NC(=O)CCC(=O)N(Cc2ccc(OC)c(OC)c2)c2nccs2)cc1,6,67,1,10*,10,0
CCCCN(CCCC)CCNC(=O)CSCc1ccc(C)cc1,-34,nt,nt,1,-25,18
O=C(C1=C[C@H](C2CCCCC2)C[C@H](OCCCCO)O1)N1CCN(Cc2ccccc2)CC1,-27,nt,nt,3,15,0
CC1CCCC(NC(=O)CCCn2c(=S)[nH]c3ccccc3c2=O)C1C (centres undefined),5,-47,nt,9.0*,10,5
CNC(=O)C1CC(=O)N(CCCc2ccccc2)C(=Nc2ccccc2)S1 (centres undefined),13,-25,1,9.0*,22,-1
Cn1cnc(S(=O)(=O)Nc2ccc(OC(F)F)cc2)c1,-5,nt,nt,nt,-5,nt
CCCCC(CC)CNS(=O)(=O)c1ccc2c(c1)CCN2C(=O)CCC(=O)O (centres undefined),41*,nt,0,2,18,-8
COc1cccc(OCC(Cn2c(C)nc3ccccc32)OC(C)=O)c1 (centres undefined),-1,nt,nt,1,-7,0
COC(=O)NC1(C(=O)O)CCCC1,7,nt,nt,nt,13,nt
COc1ccc(CC2(CO)CCN(Cc3cnn(-c4ccccc4OC)c3)CC2)cc1,-27,nt,nt,1,-26,5
Cc1oc(C)c2c(=O)ccc3c(c12)OC(N)=C(C#N)C3c1ccccc1 (centres undefined),0,nt,-2,1,9,-3
Clc1ccc2c(N/N=C/c3ccc(Br)cc3)ccnc2c1,-6,92*,-4,2,2,-1
CCOc1ccc(C(CC(=O)O)NC(=O)C(Sc2ccccc2)c2ccccc2)cc1 (centres undefined),3,30,nt,5,-5,-1
O=C(NCc1ccccc1)C1=C[C@@H](c2csc3ccccc23)C[C@@H](OCCCCO)O1,-2,nt,nt,11*,-16,-4
CC(C)(C)c1nnc(NC(=O)CN2C(=O)C3C4C=CC(C4)C3C2=O)s1 (centres undefined),5,75*,-1,0,15,-3
CSc1nnc(Cn2c(=O)sc3ccccc32)n1CCc1ccccc1,-6,nt,1,8.9*,-5,14
CCc1cc2c(=O)n(Cc3ccco3)c(SCC(=O)N3CCCc4ccccc43)nc2s1,-2,nt,-2,4,-20,1
COc1ccc(CCNC(=O)COc2ccc(S(=O)(=O)NC3CCCCC3)cc2Cl)cc1,9,nt,0,10*,9,-1
SMILES,NPY-Y1 PAM-ag,INS promoter inh,NPY Y2 blocker,RAM inhibit,NPY-Y2 PAM-ag,NPY-Y1 antag
CC1CCN(S(=O)(=O)c2cccc(C(=O)N(Cc3ccccc3)c3ccccn3)c2)CC1,-14,nt,nt,1,-17,22*
CN(Cc1ccccc1)C(=O)CCSc1nc(-c2ccc3c(c2)OCO3)cc(C(F)(F)F)n1,-1,57,4,9.9*,-13,12
O=C(Nc1ncn[nH]1)c1cc(S(=O)(=O)Nc2cccc(C(F)(F)F)c2)ccc1Cl,-12,nt,nt,4,2,3
N#CCCN(Cc1ccccc1)C(=O)Nc1ccc2c(c1)CCO2,17,nt,nt,nt,-3,nt
O=C(COC(=O)c1cc(-c2cccs2)nc2ccccc12)NCc1ccco1,-3,nt,2,8,4,0
Cc1cc(C#N)c(C)n1-c1cc(C(F)(F)F)ccc1N1CCOCC1,-13,21,20*,5,-17,21*
